Compound activity deposited in PubChem BioAssay by Sanford-Burnham Center for Chemical Genomics.
Scp1 inh – Scp-1 phosphatase inhibitors, primary screen, biochemical, colorimetric, uHTS; Carboxy-terminal domain RNA polymerase II polypeptide A small phosphatase 1 (Homo …; Recombinant Scp1, phosphopeptide, malachite green phosphate absorbance; inhibition, % at 20 µM; 340,000 tested, 0.88% active; AID 493091, 2011;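 active = inhibition above about 50% at 20 µM, limit read from the data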;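 also: plate controls were DMSO wells with enzyme for no effect and wells lacking enzyme for full effect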
Target sequence (Q9GZU7 76-261 limits assumed): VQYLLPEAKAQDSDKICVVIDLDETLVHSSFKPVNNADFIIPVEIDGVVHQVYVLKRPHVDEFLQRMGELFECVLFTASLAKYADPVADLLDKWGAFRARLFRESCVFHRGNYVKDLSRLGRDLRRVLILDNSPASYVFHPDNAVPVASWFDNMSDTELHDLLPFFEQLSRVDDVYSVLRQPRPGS
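System: truncated SCP-1 phosphatase (76-261aa); medium: Tris acetate buffer pH 5.5 with MgCl2 and Tween-20; incubation: 45 min room-temperature reaction, 5 min colour, 30 min stabiliser; compound: single 20 µM dose, 1% DMSO; reagent: Phosphorylated 17-residue peptide substrate; read-out: % inhibition at 20 µM; technique: colorimetric free-phosphate detection, absorbance 630 nm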
DNMT1 block – human DNMT1 methyltransferase inhibitors, primary screen, biochemical, molecular beacon, fluorescence, HinP1I cleavage, uHTS. inhibition (reported as % activation of signal), % at 10 µM. 360,000 tested, 0.83% active. DNA (cytosine-5)-methyltransferase 1 (Homo sapiens), P26358; in the data active = inhibition above about 50%
NadD block – inhibitors of S. aureus NadD, primary screen, biochemical, colorimetric, uHTS; Nicotinate-nucleotide adenylyltransferase NadD (Staphylococcus aureus N315); purified NadD enzyme, colorimetric absorbance read-out; inhibition, % at 20 µM; 360,000 tested, 0.78% active; AID 602399, 2012; in the data active = inhibition above about 26%
SUMO1 PPI mod – modulators of SUMO1 protein-protein interactions, primary screen, biochemical, uHTS; SUMO1 binding to a labelled peptide, TR-FRET, 1 h; 360,000 tested, 0.33% active; Small ubiquitin-related modifier 1 (Homo sapiens), P63165; inhibition, % at 20 µM; AID 602429, 2012; in the data active = inhibition above about 37%
Target sequence (P63165 whole entry, looked up): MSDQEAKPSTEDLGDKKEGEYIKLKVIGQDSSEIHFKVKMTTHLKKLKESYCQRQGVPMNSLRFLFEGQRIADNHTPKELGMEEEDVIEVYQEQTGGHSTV
LMPTP block – LMPTP phosphatase inhibitors, primary screen, biochemical, fluorescence intensity, uHTS; recombinant LMPTP-A, OMFP fluorogenic substrate; inhibition, % at 20 µM; Low molecular weight phosphotyrosine protein phosphatase (Homo sapiens), P24666; 360,000 tested, 0.22% active;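 active = compounds that cut the enzyme signal by at least half of the control window in the single-dose screen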;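 also: plate controls were DMSO wells with enzyme plus substrate for no effect and substrate without enzyme for full effect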
Target sequence (P24666 whole entry, looked up): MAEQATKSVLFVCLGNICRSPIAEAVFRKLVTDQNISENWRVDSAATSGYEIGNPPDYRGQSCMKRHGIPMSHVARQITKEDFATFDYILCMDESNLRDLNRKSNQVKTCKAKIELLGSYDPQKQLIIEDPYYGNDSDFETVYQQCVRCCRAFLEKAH
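Test system – LMPTP-A enzyme · Amount – LMPTP-A at 0.625 nM final in the reaction · Buffer or medium – Bis-Tris pH 6.0, DTT, detergent · Reagent – OMFP 400 µM · Doses – single 20 µM dose · Schedule – reaction 50 min, room temperature, dark · Detection – fluorescence intensity of OMFP turnover product · Evaluation – percent inhibition versus substrate-only and uninhibited controls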
STEP inh – STEP phosphatase inhibitors, primary screen, biochemical, fluorescence intensity, uHTS. recombinant STEP, OMFP fluorogenic substrate. inhibition, % at 20 µM. 360,000 tested, 0.25% active. AID 588621, 2011;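 active = inhibition at 20 µM, scaled per plate between control wells, above about 37%, limit read from the data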;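 also: 0% = DMSO with enzyme and substrate and 100% = substrate only without enzyme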
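Test system: STEP tyrosine phosphatase / Reagent: OMFP at 25 µM / Doses: 20 µM, 1% DMSO / Read-out: percent inhibition scaled to no-enzyme and uninhibited-enzyme controls, plate-pattern corrected / Detection: FITC-channel fluorescence of OMFP product / Medium: Bis-Tris buffer pH 6.0, 2.5 mM DTT, 0.005% Tween 20 / Schedule: 20 min at room temperature, dark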
An asterisk follows results filed as active; ! = not active in a repeat. A selection: hits, their analogues and other compounds. The true share with any hit is near 2.4%.

Screening C=C(C)CNC(=S)N1CCN(C(c2ccccc2)c2ccccc2)CC1 returned Scp1 inh -10, DNMT1 block 2, NadD block -7, SUMO1 PPI mod 44*, LMPTP block 0 and STEP inh 0.
CCCCCC(=O)Nc1ccc(S(=O)(=O)Nc2nccnc2OC)cc1 was read as Scp1 inh -4, DNMT1 block 9, NadD block 4, SUMO1 PPI mod 2, LMPTP block 0 and STEP inh -2.
`CCOc1ccccc1-n1c(SCC(=O)Nc2nccs2)nnc1-c1ccoc1C` gave Scp1 inh 0, DNMT1 block 1, NadD block 11, SUMO1 PPI mod 0, LMPTP block 0 and STEP inh 3.
For CCOC(=O)c1c(C)oc2cc(Br)c(O)c(Br)c12 the results were Scp1 inh -8, DNMT1 block -1, NadD block 6, SUMO1 PPI mod 45*, LMPTP block -1 and STEP inh -1.
For O=C(Nc1ccc([N+](=O)[O-])cc1Cl)c1cc(Cl)ccc1O the results were Scp1 inh 35, DNMT1 block -5, NadD block 7, SUMO1 PPI mod 14, LMPTP block 72* and STEP inh 4.
For CC(=O)c1ccc(NC(=O)CN2C(=O)/C(=C/C(C)=C/c3ccccc3)SC2=S)cc1 the results were Scp1 inh -11, DNMT1 block -15, NadD block 31*, SUMO1 PPI mod -2, LMPTP block 1 and STEP inh 0.
Cc1cc(-c2csc(N)n2)c(C)n1-c1ccc(Cl)c(Cl)c1 was read as Scp1 inh 9, DNMT1 block -33, NadD block 36*, SUMO1 PPI mod 3, LMPTP block 1 and STEP inh -1.
Screening O=C1C=CC(=O)c2c(O)c(N3CCN(CCOCCO)CC3)c(Br)c(O)c21 returned Scp1 inh 70*, DNMT1 block 98*, NadD block 62*, SUMO1 PPI mod 109*, LMPTP block 77* and STEP inh 86*.
`Cc1cc(C)n2nc(SCC(=O)N/N=C/c3ccc(F)cc3)nc2n1` gave Scp1 inh 3, DNMT1 block 3, NadD block 2, SUMO1 PPI mod 51*, LMPTP block -2 and STEP inh -4.
Screening O=C(Nc1nnc(-c2ccccc2)o1)c1ccc(Cl)cc1 returned Scp1 inh -4, DNMT1 block 1, NadD block 0, SUMO1 PPI mod 4, LMPTP block 0 and STEP inh 2.
For c1ccc(CNc2nc(NCCc3ccncc3)c3sccc3n2)cc1 the results were DNMT1 block -2, NadD block 0, SUMO1 PPI mod -1, LMPTP block 87* and STEP inh 4.
Screening O=S(=O)(NCCC1=CCCCC1)c1cccc2nsnc12 returned Scp1 inh -8, DNMT1 block 1, NadD block -2, SUMO1 PPI mod -14, LMPTP block 0 and STEP inh 18.
For C/C=C\C=C/C(=O)Nc1cccc(C2=NOC3(C2)C[C@@H](C(N)=O)N(C(=O)C2(C)CC2)C3)c1 (some centres undefined) the results were Scp1 inh -3, DNMT1 block -14, NadD block -1, SUMO1 PPI mod -3, LMPTP block -1 and STEP inh 1.
`Cc1nn(Cc2ccc([N+](=O)[O-])cc2)c(=O)n1-c1cccc(F)c1` gave Scp1 inh -22, DNMT1 block 0, NadD block -4, SUMO1 PPI mod -33, LMPTP block -1 and STEP inh -2.
Screening O=C(NC1CC1)c1cc(-c2ccco2)nc2ccccc12 returned Scp1 inh 80*, DNMT1 block 90*, NadD block 12, SUMO1 PPI mod 40*, LMPTP block 51* and STEP inh 20.
For CCN(CC)S(=O)(=O)c1ccc(N2CCOCC2)c(NC(=O)Cc2ccccc2)c1 the results were Scp1 inh -10, DNMT1 block 2, NadD block 4, SUMO1 PPI mod -2, LMPTP block 1 and STEP inh -2.
